In ChEMBL document CHEMBL3407360, “Proteasome inhibitors with pyrazole scaffolds from structure-based virtual screening” (J Med Chem, 2015):
The source made the active and inactive calls. The calls are words filed in the database; no cut-off is given here.

How the values were obtained:
Homo sapiens [1] = organism: Homo sapiens; assay: Inhibition of human 20S proteasome chymotrypsin-like activity preincubated at 10 uM for 30 mins before substrate addition measured over 90 mins by fluorescence assay
BXPC-3 = assay: Cytotoxicity against human BxPC3 cells after 72 hrs; type: functional, cell-based
Procedure, shortened: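 Adherent lines, growing in log phase in DMEM or RPMI 1640 with 10% FBS, were plated at 7,000–10,000 cells/well. Compound was added 24 h later at the final concentration. Viability was measured after 72 h by CellTiter Glo luminescence or CellTiter 96 Aqueous One absorbance.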

Homo sapiens [2] = organism: Homo sapiens; assay: Induction of human 20S proteasome chymotrypsin-like activity preincubated at 10 uM for 30 mins before substrate addition measured over 90 mins by fluorescence assay
Mus musculus = assay: Toxicity in human LNCAP cells xenografted nude mouse assessed as body weight loss at 5 mg/kg, ip twice a week for 4 weeks; type: organism-based; set-up: dose 5 mg/kg, route intraperitoneal; details: in vivo, 672 h
Procedure, shortened: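 Male athymic BALB/c nude mice, six weeks old, implanted subcutaneously with LNCaP cells (2 x 10^6 cells/50 µL). At ~100 mm3 tumors, n=5/group received 5 mg/kg ip twice weekly for four weeks in 8% DMSO in HP-β-cyclodextrin and citrate. Tumor volume ((width)2 x length/2) and body weight were measured every 4 days. Tumors were excised and weighed at Day 30.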

SMILES | inhibition (Homo sapiens [1]) | other results
Cc1ccc(OS(=O)(=O)c2cccc(C(F)(F)F)c2)c(-c2cc(-c3ccccc3)n(CC(=O)OCc3cccc(O)c3C)n2)c1 | Active | –
Cc1ccc(OS(=O)(=O)c2cccc(C(F)(F)F)c2)c(-c2cc(-c3ccccc3)n(CC(=O)OCc3cc(C)on3)n2)c1 | Active | –
Cc1ccc(OS(=O)(=O)c2cccc(C(F)(F)F)c2)c(-c2cc(-c3ccccc3)n(CC(=O)NCC(C)(C)C)n2)c1 | Active | –
Cc1ccc(OS(=O)(=O)c2cccc(C(F)(F)F)c2)c(-c2cc(C3CCCN(C(=O)N[C@@H]4CCNC4)C3)n(CCN[C@@H]3CCNC3)n2)c1 (stereo partly drawn) | – | Activity (BXPC-3): inactive
CC(C)=CCOC(=O)Cn1nc(-c2cc(C)ccc2OS(=O)(=O)c2cccc(C(F)(F)F)c2)cc1-c1ccccc1 | Active | –
CC1=C(COC(=O)Cn2nc(-c3cc(C)ccc3OS(=O)(=O)c3cccc(C(F)(F)F)c3)cc2-c2ccccc2)Cc2ccccc21 | Active | Activity (Homo sapiens [2]): 200%
CC(C)C[C@H](NC(=O)[C@H](CCc1ccccc1)NC(=O)CN1CCOCC1)C(=O)N[C@@H](Cc1ccccc1)C(=O)N[C@@H](CC(C)C)C(=O)[C@@]1(C)CO1 [CARFILZOMIB] | – | Activity (Mus musculus): Toxic
Cc1ccc(OS(=O)(=O)c2cccc(C(F)(F)F)c2)c(-c2cc(-c3ccccc3)n(CC(=O)N(C)CC[C@@H](Oc3ccccc3)c3ccccc3)n2)c1 | Active | –
Cc1ccc(OS(=O)(=O)c2cccc(C(F)(F)F)c2)c(-c2cc(-c3ccccc3)n(CC(=O)OCc3ccc(C)o3)n2)c1 | Active | –
Cc1ccc(OS(=O)(=O)c2cccc(C(F)(F)F)c2)c(-c2cc(-c3ccccc3)n(CC(=O)OCc3ccccc3)n2)c1 | Active | –
Cc1ccc(OS(=O)(=O)c2cccc(C(F)(F)F)c2)c(-c2cc(-c3ccccc3)n(CC(=O)NCc3ccccc3)n2)c1 | Active | –
Cc1ccc(OS(=O)(=O)c2cccc(C(F)(F)F)c2)c(-c2cc(-c3ccccc3)n(CC(=O)N[C@@H]3CCN(C(=O)CN4CCOCC4)C3)n2)c1 | Active | –
Cc1ccc(OS(=O)(=O)c2cccc(C(F)(F)F)c2)c(-c2cc(-c3ccccc3)n(CC(=O)O)n2)c1 | Active | –
Cc1ccc(OS(=O)(=O)c2cccc(C(F)(F)F)c2)c(-c2cc(-c3ccccc3)n(CC(=O)NCc3cnccn3)n2)c1 | Active | –
Cc1ccc(OS(=O)(=O)c2cccc(C(F)(F)F)c2)c(-c2cc(C3CCCCC3)n(CCN[C@@H]3CCNC3)n2)c1 | – | Activity (BXPC-3): inactive
Cc1ccc(OS(=O)(=O)c2cccc(C(F)(F)F)c2)c(-c2cc(-c3ccccc3)n(CC(=O)OCc3scnc3C)n2)c1 | Active | –
Cc1ccc(OS(=O)(=O)c2cccc(C(F)(F)F)c2)c(-c2cc(-c3ccccc3)n(CC(=O)NC(C)(C)CO)n2)c1 | Active | –
Cc1ccc(OS(=O)(=O)c2cccc(C(F)(F)F)c2)c(-c2cc(C3CCCNC3)n(CCN[C@@H]3CCNC3)n2)c1 (stereo partly drawn) | – | Activity (BXPC-3): inactive
Cc1ccc(OS(=O)(=O)c2cccc(C(F)(F)F)c2)c(-c2cc(-c3ccccc3)n(CC(=O)N[C@@H]3CCN(C(=O)CCc4ccccc4)C3)n2)c1 | Active | –

Continued, in another order:

inhibition (Homo sapiens [1]) | SMILES | other results
Active | Cc1ccc(OS(=O)(=O)c2cccc(C(F)(F)F)c2)c(-c2cc(-c3ccccc3)n(CC(=O)NCCCN3CCCC3=O)n2)c1 | –
Active | CCOCCS(=O)(=O)Oc1ccc(C)cc1-c1cc(-c2ccccc2)n(CCN[C@@H]2CCNC2)n1 | –
Active | Cc1ccc(OS(=O)(=O)c2cccc(C(F)(F)F)c2)c(-c2cc(-c3ccccc3)n(CC(=O)N(C)C)n2)c1 | –
Active | Cc1ccc(OS(=O)(=O)c2cccc(C(F)(F)F)c2)c(-c2cc(-c3ccccc3)n(CC(=O)N[C@@H]3CCN(C)C3)n2)c1 | –
Active | Cc1ccc(OC(=O)c2cccc(C(F)(F)F)c2)c(-c2cc(-c3ccccc3)n(CCN[C@@H]3CCNC3)n2)c1 | –
Active | Cc1ccc(OS(=O)(=O)c2cccc(C(F)(F)F)c2)c(-c2cc(-c3ccccc3)n(CC(=O)O[C@@H]3CCNC3)n2)c1 | –
Active | Cc1ccc(OCc2cccc(C(F)(F)F)c2)c(-c2cc(-c3ccccc3)n(CCN[C@@H]3CCNC3)n2)c1 | –
Active | Cc1ccc(OS(=O)(=O)c2cccc(C(F)(F)F)c2)c(-c2cc(-c3ccccc3)n(CC(=O)NC[C@@H]3CCCO3)n2)c1 | –
Active | Cc1ccc(OS(=O)(=O)c2cccc(Cl)c2)c(-c2cc(-c3ccccc3)n(CCN[C@@H]3CCNC3)n2)c1 | –
Active | Cc1ccc(OS(=O)(=O)c2ccc(F)c([N+](=O)[O-])c2)c(-c2cc(-c3ccccc3)n(CCN[C@@H]3CCNC3)n2)c1 | Activity (Homo sapiens [2]): 200%
Active | Cc1ccc(OS(=O)(=O)c2ccc(Br)cc2OC(F)(F)F)c(-c2cc(-c3ccccc3)n(CCN[C@@H]3CCNC3)n2)c1 | –
Active | Cc1ccc(OS(=O)(=O)c2ccc3c(c2)OCCO3)c(-c2cc(-c3ccccc3)n(CCN[C@@H]3CCNC3)n2)c1 | –
Active | Cc1ccc(OS(=O)(=O)c2cccc(C(F)(F)F)c2)c(-c2cc(-c3ccccc3)n(CC(=O)N[C@H]3CCNC3)n2)c1 | –
Active | Cc1ccc(OS(=O)(=O)c2cccc(C(F)(F)F)c2)c(-c2cc(-c3ccccc3)n(CC(=O)NCCN3CCOCC3)n2)c1 | –
Active | Cc1ccc(OS(=O)(=O)c2ccc(C(F)(F)F)nc2)c(-c2cc(-c3ccccc3)n(CCN[C@@H]3CCNC3)n2)c1 | –
Active | Cc1ccc(OS(=O)(=O)c2cc(F)c(Br)c(F)c2)c(-c2cc(-c3ccccc3)n(CCN[C@@H]3CCNC3)n2)c1 | –
Active | CC(=O)N1CC[C@@H](NC(=O)Cn2nc(-c3cc(C)ccc3OS(=O)(=O)c3cccc(C(F)(F)F)c3)cc2-c2ccccc2)C1 | –
